# Assay results from different studies.
# Protocols differ between the studies behind these lines.
# MAOA: Amine oxidase [flavin-containing] A (MAOA, Homo sapiens, UniProt P21397)
# PRMT3: Protein arginine N-methyltransferase 3 (PRMT3, Homo sapiens, UniProt O60678)
# Oprk1: Kappa-type opioid receptor (Oprk1, Rattus norvegicus, UniProt P34975)
# ADRA1A: Alpha-1A adrenergic receptor (ADRA1A, Homo sapiens, UniProt P35348)
Compound,target,test,setting,inhibition
O=C(c1ccc(Cl)cc1)N(Cc1ccccc1)C1CCCCC1,"Vasoactive intestinal polypeptide receptor 1 (VIPR1, Homo sapiens, UniProt P32241)",cell-free assay,10 µM,-0.7%
O=C(Nc1ccc(OC(F)(F)F)cc1)c1ccccc1,MAOA,"enzyme activity, inhibitor","1 µM, 20 min",24%
CC(C)CCN[C@@H]1C[C@@H](c2ccc(Cl)c(Cl)c2)c2ccccc21 (relative stereo),"Glutathione reductase, mitochondrial (GSR, Homo sapiens, UniProt P00390)","enzyme activity, inhibitor",25 µM,< 12%
O=C(Nc1ccccc1)c1ccccc1O,MAOA,"enzyme activity, inhibitor","1 µM, 20 min",28%
CC[C@H](C)[C@H](NC(=O)[C@H](CCC(N)=O)NC(=O)[C@H](CC(C)C)NC(=O)[C@H](CCSC)NC(=O)[C@H](CCCCN)NC(=O)[C@H](CO)NC(=O)[C@H](CO)NC(=O)[C@H](CCSC)NC(=O)[C@H](CC(C)C)NC(=O)[C@H](CC(N)=O)NC(=O)[C@@H](NC(=O)[C@@H](NC(=O)[C@H](CO)NC(=O)[C@H](CC(C)C)NC(=O)[C@H](CS)NC(=O)[C@H](CCCNC(=N)N)NC(=O)[C@H](CC(=O)O)NC(=O)[C@H](Cc1c[nH]c2ccccc12)NC(=O)[C@H](Cc1ccccc1)NC(=O)[C@H](C)NC(=O)[C@H](CCC(=O)O)NC(=O)[C@@H](N)CCCCN)C(C)C)[C@@H](C)CC)C(=O)N[C@@H](CC(N)=O)C(=O)N[C@@H](C)C(=O)O,"Cyclin-dependent kinase 5, with p25 (CDK5, Homo sapiens, UniProt Q00535)","enzyme activity, inhibitor, radiometric",500 µM,72%
O=C(Nc1ccc([N+](=O)[O-])cc1Cl)c1cc2ccccc2s1,MAOA,"enzyme activity, inhibitor","1 µM, 20 min",11%
N=C(NCCCSC[C@H]1O[C@@H](n2cnc3c(NCCCc4ccccc4)ncnc32)[C@H](O)[C@@H]1O)NC1CCCC1,PRMT3,"enzyme activity, inhibitor, fluorescence",10 µM,-23.3%
Oc1cccc(Nc2nc(-c3ccc(F)cc3F)cs2)c1,Oprk1,"ligand displacement, radioligand",10 µM,83%
CCN(CC)c1ccc(C2Nc3ccc(C(=O)c4ccccc4)cc3NC3=C2C(=O)CC(C)(C)C3)cc1 (stereo not shown),ADRA1A,"ligand displacement, radioligand",10 µM,17%
N=C(NCCCSC[C@H]1O[C@@H](n2cnc3c(NCCCc4ccccc4)ncnc32)[C@H](O)[C@@H]1O)NCC1CC1,PRMT3,"enzyme activity, inhibitor, fluorescence",10 µM,-19.4%
COc1cc(NC(C)=O)c(Cl)cc1C(=O)Nc1nccs1,Oprk1,"ligand displacement, radioligand",10 µM,42.5%
N=C(NCCCSC[C@H]1O[C@@H](n2cnc3c(NCCCc4ccccc4)ncnc32)[C@H](O)[C@@H]1O)NC1CCC1,PRMT3,"enzyme activity, inhibitor, fluorescence",10 µM,-37.6%
COC(=O)CN=c1scc(-c2ccccc2)n1-c1ccc(Cl)cc1,"L-lactate dehydrogenase A chain (LDHA, Homo sapiens, UniProt P00338)","enzyme activity, inhibitor, fluorescence","100 µM, pH 7.2",41%
COc1cc([N+](=O)[O-])ccc1NC(=O)c1ccc(Cl)cc1,MAOA,"enzyme activity, inhibitor","1 µM, 20 min",2%
CNC(=O)c1cc(Oc2ccc(NC(=O)Nc3ccc(Cl)c(C(F)(F)F)c3)cc2)ccn1,"Ribosomal protein S6 kinase alpha-1 (Rps6ka1, Rattus norvegicus, UniProt Q63531)","enzyme activity, inhibitor",10 µM,19%
O=C(Nc1ccc([N+](=O)[O-])cc1[N+](=O)[O-])c1ccccc1O,MAOA,"enzyme activity, inhibitor","1 µM, 20 min",49%
CCCNc1nc2ccccc2n1Cc1ccc(Cl)cc1,ADRA1A,ligand displacement,10 µM,-2.69%
CN1CC(Oc2cnc(C#N)cc2-c2ccn3nc(NC(=O)C4CC4)cc3c2)C1,"Cyclin-dependent kinase-like 2 (CDKL2, Homo sapiens, UniProt Q92772)","enzyme activity, inhibitor",1 µM,-18%
COc1ccc(/C=C/C(=O)N2CCc3ccccc3C2)cc1OC,MAOA,"enzyme activity, inhibitor, fluorescence",62.5 µM,11.3%
